These results are taken from ChEMBL document CHEMBL4765446, “Synthesis of ticagrelor analogues belonging to 1,2,3-triazolo[4,5-d]pyrimidines and study of their antiplatelet and antibacterial activity” (2020).

The structures appear in SMILES notation. ≈ marks a conversion by molar mass, not a printed value.

In one assay the test system is Plasma. The assay can be described thus: Antiplatelet activity in human platelet-rich plasma assessed as inhibition of ADP-induced platelet aggregation at 1.8 uM preincubated for 10 mins followed by ADP addition and measured for 10 mins by light transmission aggregometry relative to control. Type of assay: functional. The settings on record: time 20 min. In a few lines: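 Citrated (3.2%) venous blood from drug-free healthy volunteers aged 20–40 years; PRP from 100 × g 15 min spin, adjusted to 250000/µl with autologous PPP (800 × g 15 min). Compound or vehicle (1% DMSO) preincubated 10 min, then stirring at 1200 rpm, 37 °C, and ADP 10 µM added. Aggregation followed 10 min; AUC expressed as fold-inhibition vs vehicle, mean ± S.D., n = 4–21 donors, Wilcoxon paired test.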

The subject of a further assay is Staphylococcus aureus. The assay can be described thus: Antibacterial activity against methicillin-resistant Staphylococcus aureus BAA-1556 by broth microdilution method. Type of assay: functional. The essentials:
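Single colony from Brain Heart Infusion agar grown overnight in BHI broth, aerobic, 37 °C, 190 rpm. Diluted 100-fold in Mueller-Hinton broth, grown to exponential phase. About 5.10^5 CFU/ml then incubated with or without a range of concentrations, vehicle 1% DMSO. Growth read as OD600. MIC per EUCAST is the lowest concentration with no visible growth, i.e. ΔOD600 versus blank (medium + 1% DMSO) equal to zero.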

What is called MIC is the lowest concentration found to suppress growth. Regarding `CC(O)CSc1nc(N[C@@H]2C[C@H]2c2ccc(F)c(F)c2)c2nnn([C@@H]3C[C@H](OCCO)[C@@H](O)[C@H]3O)c2n1` (stereo partly specified), in the assay with Plasma, the “fold change (FC)” value turned out to be 1.7. In the assay on Staphylococcus aureus, this compound yielded an MIC of more than 200 µM.
In the case of `CCCSc1nc(N[C@@H]2C[C@H]2c2ccc(F)c(F)c2)c2nnn([C@@H]3C[C@H](OCCO)[C@@H](O)[C@H]3O)c2n1` [TICAGRELOR], the “fold change (FC)” value in the assay with Plasma worked out at 4.3. Further, the MIC against Staphylococcus aureus stood at 25 µM (≈ 13.1 µg/mL).
The matching figures for `OCCCSc1nc(N[C@@H]2C[C@H]2c2ccc(F)c(F)c2)c2nnn([C@@H]3C[C@H](OCCO)[C@@H](O)[C@H]3O)c2n1`: 1 and more than 200 µM.
Turning to `CCCSc1nc(N)c2nnn([C@@H]3C[C@H](O)[C@@H](O)[C@H]3O)c2n1`, the “fold change (FC)” value with Plasma worked out at 1.1. This compound also came in with a minimum inhibitory concentration (MIC) in the assay on Staphylococcus aureus of more than 200 µM.
Consider `O[C@@H]1[C@H](O)[C@@H](O)C[C@H]1n1nnc2c(N[C@@H]3C[C@H]3c3ccc(F)c(F)c3)ncnc21`, for which the “fold change (FC)” value with Plasma was determined as 1. Besides, the minimal inhibitory concentration (MIC) in the assay with Staphylococcus aureus was more than 200 µM.
The matching figures for `CC(O)CSc1nc(N)c2nnn([C@@H]3C[C@H](O)[C@@H](O)[C@H]3O)c2n1` (stereo partly specified): 1 and more than 200 µM.
For the compound `CCCSc1nc(N[C@@H]2C[C@H]2c2ccc(F)c(F)c2)c2nnn(C)c2n1`, the “fold change (FC)” value in the assay on Plasma is 1.08. Besides, the minimum inhibitory concentration (MIC) in the assay with Staphylococcus aureus was more than 200 µM.
On to `CCSc1nc(N[C@@H]2C[C@H]2c2ccc(F)c(F)c2)c2nnn(C)c2n1`, for which the “fold change (FC)” value in the assay with Plasma is reported as 0.97. The same compound had a minimum inhibitory concentration (MIC) in the assay with Staphylococcus aureus of more than 200 µM.
In the case of `CSc1nc(N[C@@H]2C[C@H]2c2ccc(F)c(F)c2)c2nnn(C)c2n1`, the “fold change (FC)” value in the assay with Plasma was determined as 0.94. In the assay with Staphylococcus aureus, the MIC was more than 200 µM.
The matching figures for `CCCSc1nc(N[C@@H]2C[C@H]2c2ccc(F)c(F)c2)c2nnn(C3CCCC3)c2n1`: 1 and more than 200 µM.
For the compound `CCCSc1nc(N[C@@H]2C[C@H]2c2ccccc2)c2nnn([C@@H]3C[C@H](OCCO)[C@@H](O)[C@H]3O)c2n1`, in the assay with Plasma, the “fold change (FC)” value came to 3.1. For the same compound, in the assay on Staphylococcus aureus, the minimum inhibitory concentration (MIC) is more than 200 µM.
For `CCCSc1nc(N[C@@H]2C[C@H]2c2ccc(F)c(F)c2)c2nnn([C@@H]3C[C@H](O)[C@@H](O)[C@H]3O)c2n1`, in that order: 4.8 and 25 µM (≈ 12 µg/mL).
Consider `CCCSc1nc(N)c2nnn([C@@H]3C[C@H](OCCO)[C@@H](O)[C@H]3O)c2n1`, for which the “fold change (FC)” value in the assay on Plasma is 1.1. In the assay on Staphylococcus aureus, this compound came in with an MIC of more than 200 µM.
`C[C@H](O)CSc1nc(N[C@@H]2C[C@H]2c2ccc(F)c(F)c2)c2nnn([C@@H]3C[C@H](O)[C@@H](O)[C@H]3O)c2n1`: the “fold change (FC)” value in the assay with Plasma is reported as 2. In the assay on Staphylococcus aureus, this compound gave an MIC of more than 200 µM.
In the case of `O[C@@H]1[C@H](O)[C@@H](O)C[C@H]1n1nnc2c(N[C@@H]3C[C@H]3c3ccc(F)c(F)c3)nc(Cl)nc21`, the “fold change (FC)” value in the assay on Plasma is 1.1. Also, the MIC against Staphylococcus aureus was more than 200 µM.
Turning to `CCCSc1nc(N[C@@H]2C[C@H]2c2ccc(F)c(F)c2)c2nnn(CC)c2n1`, in the assay with Plasma, the “fold change (FC)” value came to 0.97. This compound also yielded an MIC with Staphylococcus aureus of more than 200 µM.
Take `Nc1nc(SCCCO)nc2c1nnn2[C@@H]1C[C@H](O)[C@@H](O)[C@H]1O`: the “fold change (FC)” value in the assay on Plasma stood at 1. For the same compound, in the assay with Staphylococcus aureus, the MIC is more than 200 µM.
`OCCCSc1nc(N[C@@H]2C[C@H]2c2ccc(F)c(F)c2)c2nnn([C@@H]3C[C@H](O)[C@@H](O)[C@H]3O)c2n1`: in the assay with Plasma, the “fold change (FC)” value is 2.7. This compound registered an MIC in the assay with Staphylococcus aureus of more than 200 µM.
Turning to `C[C@@H](O)CSc1nc(N[C@@H]2C[C@H]2c2ccc(F)c(F)c2)c2nnn([C@@H]3C[C@H](O)[C@@H](O)[C@H]3O)c2n1`, in the assay with Plasma, the “fold change (FC)” value was found to be 6.2. The compound also registered an MIC in the assay with Staphylococcus aureus of more than 200 µM.
As for `CCSc1nc(N[C@@H]2C[C@H]2c2ccc(F)c(F)c2)c2nnn(CC)c2n1`, the “fold change (FC)” value in the assay on Plasma is recorded as 0.91. Besides, in the assay with Staphylococcus aureus, the MIC is more than 200 µM.
For `CCn1nnc2c(N[C@@H]3C[C@H]3c3ccc(F)c(F)c3)nc(SC)nc21`, in that order: 0.87 and more than 200 µM.
For the compound `CCCSc1nc(NCCc2ccc(F)c(F)c2)c2nnn([C@@H]3C[C@H](OCCO)[C@@H](O)[C@H]3O)c2n1`, the “fold change (FC)” value in the assay with Plasma was found to be 1.1. In the assay on Staphylococcus aureus, this compound came in with an MIC of more than 200 µM.
Regarding `CCCSc1nc(NC2CC2)c2nnn([C@@H]3C[C@H](OCCO)[C@@H](O)[C@H]3O)c2n1`, the “fold change (FC)” value in the assay on Plasma turned out to be 2.6. In addition, in the assay on Staphylococcus aureus, the MIC is more than 200 µM.
